# Test results from ChEMBL document CHEMBL4765452, “Discovery of (E)-N-(4-methyl-5-(3-(2-(pyridin-2-yl)vinyl)-1H-indazol-6-yl)thiazol-2-yl)-2-(4-methylpiperazin-1-yl)acetamide (IHMT-TRK-284) as a novel orally available type II TRK kinase inhibitor capable of overcoming multiple resistant mutants” (Eur J Med Chem, 2020).
# Assays:
# [1] = molecular target: High affinity nerve growth factor receptor (Homo sapiens, UniProt P04629); experiment: Inhibition of wild type TEL fused TRKA (unknown origin) transfected in mouse BAF3 cells assessed as growth inhibition after 72 hrs by CCK8 assay; assay type: cell-based
# [2] = Antiproliferative activity in mouse BAF3 cells assessed as growth inhibition after 72 hrs by CCK8 assay; assay type: cell-based
# Procedure, shortened: (§1)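 TEL- or LMNA-fusion isogenic BaF3 lines grown in RPMI 1640 with 10% FBS and 1% penicillin/streptomycin at 37 °C, 5% CO₂; suspension cells collected by spinning at 800 rpm for 4 min before use; growth inhibition scored as GI₅₀.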
# [3] = molecular target: VEGFR2 (vascular endothelial growth factor receptor 2), wild type, TEL fusion (Homo sapiens, UniProt P35968); experiment: Inhibition of wild type TEL fused VEGFR2 (unknown origin) transfected in mouse BAF3 cells assessed as growth inhibition after 72 hrs by CCK8 assay; assay type: cell-based; conditions: mouse BaF3 cells transfected with wild type TEL-fused VEGFR2
# [4] = Antiproliferative activity against human KM-12-LUC cells harboring […] fused TRKA assessed as growth inhibition after 72 hrs by CCK8 assay; assay type: functional; conditions: KM12-Luc
# Procedure, shortened: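 KM-12-LUC cells seeded at 3 × 10⁴ cells/mL, incubated overnight at 37 °C, 5% CO₂, then medium replaced with fresh medium containing a range of compound concentrations for 72 h; viability read by CCK-8 absorbance at 450 nm, normalized to DMSO control, GI₅₀ from curve fitting.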
# [5] = Antitumor activity against human […] cells xenografted in nude mouse assessed as tumor growth inhibition at 80 mg/kg, po administered once daily for 10 days relative to control; assay type: functional; conditions: KM12-Luc, 240 h, time 10 day, read-out: TGI
# Procedure, shortened: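 Nu/nu mice given 5 million KM-12-LUC cells in DMEM, 1:1 with matrigel, injected subcutaneously into the right flank; oral gavage started at tumor size 150–200 mm³, 5 mice per group, compound in 0.5% methylcellulose/0.4% Tween 80 in ddH₂O; body weight and tumor volume [(W²×L)/2] measured daily; TGI versus vehicle.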
# [6] = test system: BaF3; experiment: Antitumor activity against mouse BAF3 cells harboring TEL fused TRKC allografted in nude mouse assessed as tumor growth inhibition at 80 mg/kg, po administered once daily for 10 days relative to control; assay type: functional; conditions: 240 h, time 10 day, read-out: TGI
# Procedure, shortened: (§2)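 Nu/nu mice given 1 million BaF3 cells (TEL-TRKA, TEL-TRKB, TEL-TRKC, LMNA-TRKA-F589L or LMNA-TRKA-G667S) in DMEM, 1:1 with matrigel, injected subcutaneously into the right flank; oral gavage began at 200–400 mm³, 5 mice per group, compound in 0.5% methylcellulose/0.4% Tween 80 in ddH₂O, 10 days; tumor volume [(W²×L)/2] and body weight recorded daily; TGI versus vehicle.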
# [7] = test system: High affinity nerve growth factor receptor (Homo sapiens), P04629 [G667C]; experiment: Inhibition of LMNA fused TRKA G667C mutant (unknown origin) transfected in mouse BAF3 cells assessed as growth inhibition after 72 hrs by CCK8 assay; assay type: cell-based; procedure, shortened: as §1
# [8] = test system: BaF3; experiment: Inhibition of LMNA fused TRKA V573M mutant (unknown origin) transfected in mouse BAF3 cells assessed as growth inhibition after 72 hrs by CCK8 assay; assay type: cell-based; conditions: Homo sapiens
# [9] = test system: BaF3; experiment: Antitumor activity against mouse BAF3 cells harboring TEL fused TRKA allografted in nude mouse assessed as tumor growth inhibition at 80 mg/kg, po administered once daily for 10 days relative to control; assay type: functional; conditions: 240 h, time 10 day, read-out: TGI; procedure, shortened: as §2
# [10] = test system: BaF3; experiment: Inhibition of LMNA fused TRKA F589L mutant (unknown origin) transfected in mouse BAF3 cells assessed as growth inhibition after 72 hrs by CCK8 assay; assay type: cell-based; conditions: Homo sapiens; procedure, shortened: as §1
# [11] = test system: BaF3; experiment: Inhibition of LMNA fused TRKA G667S mutant (unknown origin) transfected in mouse BAF3 cells assessed as growth inhibition after 72 hrs by CCK8 assay; assay type: cell-based; conditions: Homo sapiens
# High affinity nerve growth factor receptor, sequence (P04629 33-796 limits assumed): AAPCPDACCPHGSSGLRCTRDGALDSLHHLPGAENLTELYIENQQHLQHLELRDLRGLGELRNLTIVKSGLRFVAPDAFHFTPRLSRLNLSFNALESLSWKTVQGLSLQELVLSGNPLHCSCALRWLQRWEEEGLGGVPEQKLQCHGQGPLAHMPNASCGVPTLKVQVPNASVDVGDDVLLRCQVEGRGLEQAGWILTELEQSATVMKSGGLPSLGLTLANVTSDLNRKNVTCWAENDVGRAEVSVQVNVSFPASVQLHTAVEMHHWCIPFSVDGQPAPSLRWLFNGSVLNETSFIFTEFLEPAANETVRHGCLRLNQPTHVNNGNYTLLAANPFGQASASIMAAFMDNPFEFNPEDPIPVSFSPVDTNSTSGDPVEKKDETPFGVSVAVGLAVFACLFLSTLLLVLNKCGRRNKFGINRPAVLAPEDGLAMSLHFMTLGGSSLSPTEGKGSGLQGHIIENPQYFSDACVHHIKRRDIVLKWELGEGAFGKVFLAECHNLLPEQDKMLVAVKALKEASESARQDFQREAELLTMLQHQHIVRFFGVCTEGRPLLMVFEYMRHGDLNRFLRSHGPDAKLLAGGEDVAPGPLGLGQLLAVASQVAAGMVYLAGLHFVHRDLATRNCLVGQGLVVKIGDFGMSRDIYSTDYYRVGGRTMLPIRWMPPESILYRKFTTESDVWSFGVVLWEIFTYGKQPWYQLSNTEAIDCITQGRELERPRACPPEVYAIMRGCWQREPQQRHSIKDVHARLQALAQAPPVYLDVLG
# VEGFR2 (vascular endothelial growth factor receptor 2), wild type, TEL fusion, sequence (P35968 whole entry, the tested form may be a part): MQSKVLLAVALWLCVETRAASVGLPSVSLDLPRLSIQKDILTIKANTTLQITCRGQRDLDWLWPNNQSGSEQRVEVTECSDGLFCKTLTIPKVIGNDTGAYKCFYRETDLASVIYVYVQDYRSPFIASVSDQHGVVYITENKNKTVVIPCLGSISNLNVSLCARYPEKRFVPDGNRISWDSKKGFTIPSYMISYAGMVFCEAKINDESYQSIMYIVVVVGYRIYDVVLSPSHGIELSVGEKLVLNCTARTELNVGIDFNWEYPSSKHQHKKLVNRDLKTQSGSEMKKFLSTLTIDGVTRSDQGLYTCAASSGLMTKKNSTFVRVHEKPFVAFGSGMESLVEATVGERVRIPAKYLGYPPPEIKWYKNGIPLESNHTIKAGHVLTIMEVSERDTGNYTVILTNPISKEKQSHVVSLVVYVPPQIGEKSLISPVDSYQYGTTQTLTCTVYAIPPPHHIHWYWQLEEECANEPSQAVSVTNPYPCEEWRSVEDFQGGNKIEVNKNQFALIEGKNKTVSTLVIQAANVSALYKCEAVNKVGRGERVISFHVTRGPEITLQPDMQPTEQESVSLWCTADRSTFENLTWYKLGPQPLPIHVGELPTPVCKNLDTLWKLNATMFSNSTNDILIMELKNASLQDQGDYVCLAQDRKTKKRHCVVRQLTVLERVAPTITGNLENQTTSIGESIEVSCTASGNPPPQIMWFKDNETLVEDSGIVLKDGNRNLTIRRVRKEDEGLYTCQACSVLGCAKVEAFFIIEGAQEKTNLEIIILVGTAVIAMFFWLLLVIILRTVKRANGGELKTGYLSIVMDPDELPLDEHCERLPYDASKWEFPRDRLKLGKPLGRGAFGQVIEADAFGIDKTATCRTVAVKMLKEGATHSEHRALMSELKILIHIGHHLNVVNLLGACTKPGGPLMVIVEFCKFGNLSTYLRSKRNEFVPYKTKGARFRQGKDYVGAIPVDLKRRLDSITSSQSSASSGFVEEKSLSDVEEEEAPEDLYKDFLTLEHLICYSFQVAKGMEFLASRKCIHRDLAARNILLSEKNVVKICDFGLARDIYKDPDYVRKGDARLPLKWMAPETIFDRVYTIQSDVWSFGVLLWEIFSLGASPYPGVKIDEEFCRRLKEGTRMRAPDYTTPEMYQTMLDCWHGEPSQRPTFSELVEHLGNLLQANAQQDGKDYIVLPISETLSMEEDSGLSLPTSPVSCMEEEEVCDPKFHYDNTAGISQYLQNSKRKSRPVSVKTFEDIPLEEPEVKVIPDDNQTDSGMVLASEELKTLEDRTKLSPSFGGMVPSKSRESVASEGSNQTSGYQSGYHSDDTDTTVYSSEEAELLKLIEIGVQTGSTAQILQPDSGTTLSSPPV
# High affinity nerve growth factor receptor (Homo sapiens), P04629 [G667C], sequence (P04629 whole entry G667C, looked up, the tested form may be a part): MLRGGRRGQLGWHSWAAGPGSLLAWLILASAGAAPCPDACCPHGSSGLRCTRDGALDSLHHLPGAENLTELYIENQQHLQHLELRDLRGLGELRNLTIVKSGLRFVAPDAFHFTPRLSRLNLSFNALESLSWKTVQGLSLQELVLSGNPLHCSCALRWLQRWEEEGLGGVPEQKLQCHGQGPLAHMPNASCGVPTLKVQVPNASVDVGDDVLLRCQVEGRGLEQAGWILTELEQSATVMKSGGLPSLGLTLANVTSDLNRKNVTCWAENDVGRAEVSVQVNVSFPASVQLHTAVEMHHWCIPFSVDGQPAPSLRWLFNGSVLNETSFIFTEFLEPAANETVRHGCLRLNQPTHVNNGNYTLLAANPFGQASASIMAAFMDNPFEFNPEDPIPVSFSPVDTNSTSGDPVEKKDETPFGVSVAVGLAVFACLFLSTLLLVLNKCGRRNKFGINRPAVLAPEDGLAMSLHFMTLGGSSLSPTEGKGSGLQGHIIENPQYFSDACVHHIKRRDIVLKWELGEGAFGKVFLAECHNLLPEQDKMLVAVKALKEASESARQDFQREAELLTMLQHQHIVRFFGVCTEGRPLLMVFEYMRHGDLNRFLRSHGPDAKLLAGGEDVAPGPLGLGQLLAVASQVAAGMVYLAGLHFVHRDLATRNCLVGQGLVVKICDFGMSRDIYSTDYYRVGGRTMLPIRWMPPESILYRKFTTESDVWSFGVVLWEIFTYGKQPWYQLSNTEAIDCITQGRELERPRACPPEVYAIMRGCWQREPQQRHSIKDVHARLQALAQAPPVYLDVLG
Compound,GI50 [1] [nM],GI50 at 72 h [2] [nM],GI50 at 72 h [3] [nM],further results
COCCOCC(=O)Nc1nc(C)c(-c2ccc3c(/C=C/c4ccccn4)n[nH]c3c2)s1,35,1070,1780,
Cc1nc(NC(=O)Cc2cccc(C(F)(F)F)c2)sc1-c1ccc2c(/C=C/c3ccccn3)n[nH]c2c1,2,2310,13,
CN1CCN(Cc2ccc(NC(=O)CCSc3ccc4c(-c5ccncc5)n[nH]c4c3)cc2C(F)(F)F)CC1,448,,1,
CN1CCN(Cc2ccc(NC(=O)CCSc3ccc4c(/C=C/c5ccncc5)n[nH]c4c3)cc2C(F)(F)F)CC1,18,543,2,
Cc1ccc(-c2n[nH]c3cc(SCCC(=O)Nc4ccc(CN5CCN(C)CC5)c(C(F)(F)F)c4)ccc23)cn1,516,,1,
O=C(Nc1cnn2ccc(N3CCC[C@@H]3c3cc(F)ccc3F)nc12)N1CC[C@H](O)C1 [LAROTRECTINIB],,> 10000,,GI50 [4]: 11 nM; inhibition in vivo at 80 mg/kg/day [5]: 78.9%; inhibition in vivo at 80 mg/kg/day [6]: 33.8%; GI50 [7]: 602 nM; GI50 [8]: 258 nM; inhibition in vivo at 80 mg/kg/day [9]: 38.5%; GI50 [10]: 102 nM; GI50 [11]: 148 nM
CC(=O)Nc1nc(C)c(-c2ccc3c(/C=C/c4ccccn4)n[nH]c3c2)s1,4310,5240,301,
COc1ccc(CC(=O)Nc2nc(C)c(-c3ccc4c(/C=C/c5ccccn5)n[nH]c4c3)s2)cc1OC,40,4870,19,
CN1CCN(Cc2ccc(NC(=O)CCSc3ccc4c(/C=C/c5ccccn5)n[nH]c4c3)cc2C(F)(F)F)CC1,63,,2,
Cc1nc(NC(=O)CN2CCN(C)CC2)sc1-c1ccc2c(-c3ccn(C)n3)n[nH]c2c1,73,1530,351,
Cc1nc(NC(=O)Nc2cccc(C(F)(F)F)c2)sc1-c1ccc2c(/C=C/c3ccccn3)n[nH]c2c1,3,105,4,
CN1CCN(Cc2ccc(NC(=O)NCCSc3ccc4c(/C=C/c5ccccn5)n[nH]c4c3)cc2C(F)(F)F)CC1,646,,42,
Cc1nc(NC(=O)Cc2cccc(Cl)c2)sc1-c1ccc2c(/C=C/c3ccccn3)n[nH]c2c1,2,4100,10,
Cc1nc(NC(=O)CN2CCN(CCO)CC2)sc1-c1ccc2c(/C=C/c3ccccn3)n[nH]c2c1,18,1020,81,
Cc1nc(NC(=O)CC2CCN(C)CC2)sc1-c1ccc2c(/C=C/c3ccccn3)n[nH]c2c1,32,1560,570,
CN1CCN(Cc2ccc(NC(=O)CCSc3ccc4c(-c5cccnc5)n[nH]c4c3)cc2C(F)(F)F)CC1,736,,9,
Cc1nc(NC(=O)CN2CCN(C)CC2)sc1-c1ccc2c(-c3cnc(N)nc3)n[nH]c2c1,752,> 10000,5630,
Cc1nc(NC(=O)Cc2cccc3ccccc23)sc1-c1ccc2c(/C=C/c3ccccn3)n[nH]c2c1,33,3690,15,
Cc1nc(NC(=O)CN2CCN(C)CC2)sc1-c1ccc2c(-c3cccnc3)n[nH]c2c1,251,5130,2630,

Compound,GI50 [1] [nM],GI50 at 72 h [2] [nM],GI50 at 72 h [3] [nM],further results
Cc1nc(NC(=O)C2CCN(C)CC2)sc1-c1ccc2c(/C=C/c3ccccn3)n[nH]c2c1,89,2510,2040,
Cc1nc(NC(=O)C2CCNCC2)sc1-c1ccc2c(/C=C/c3ccccn3)n[nH]c2c1,145,8710,3050,
Cc1nc(NC(=O)CN2CCN(C)CC2)sc1-c1ccc2c(-c3cncc(F)c3)n[nH]c2c1,54,1690,1800,
CN1CCN(Cc2ccc(C(=O)NCCCSc3ccc4c(/C=C/c5ccccn5)n[nH]c4c3)cc2C(F)(F)F)CC1,370,,1,
Cc1n[nH]c2cc(SCCC(=O)Nc3ccc(CN4CCN(C)CC4)c(C(F)(F)F)c3)ccc12,729,,9,
Cc1nc(NC(=O)c2ccc(CN3CCN(C)CC3)cc2)sc1-c1ccc2c(/C=C/c3ccccn3)n[nH]c2c1,8,1460,12,
CN1CCN(Cc2ccc(NC(=O)CC(=O)Nc3ccc4c(/C=C/c5ccccn5)n[nH]c4c3)cc2C(F)(F)F)CC1,248,2500,4,
Cc1nc(NC(=O)CC2CCNCC2)sc1-c1ccc2c(/C=C/c3ccccn3)n[nH]c2c1,116,> 10000,982,
CN1CCN(Cc2ccc(NC(=O)Nc3cccc(Sc4ccc5c(/C=C/c6ccccn6)n[nH]c5c4)c3)cc2C(F)(F)F)CC1,62,3090,15,
Cc1nc(NC(=O)C(N)Cc2ccccc2)sc1-c1ccc2c(/C=C/c3ccccn3)n[nH]c2c1 (stereo not given),68,708,97,
Cc1nc(NC(=O)c2cccc(C(F)(F)F)c2)sc1-c1ccc2c(/C=C/c3ccccn3)n[nH]c2c1,3,> 10000,5,
CN1CCN(Cc2ccc(C(=O)NCCSc3ccc4c(/C=C/c5ccccn5)n[nH]c4c3)cc2C(F)(F)F)CC1,370,4400,41,
Cc1nc(NC(=O)CN2CCN(C)CC2)sc1-c1ccc2c(-c3cccc(F)c3)n[nH]c2c1,> 10000,1740,1710,
Cc1nc(NC(=O)CC2CCCNC2)sc1-c1ccc2c(/C=C/c3ccccn3)n[nH]c2c1 (stereo not given),300,8350,1930,
CSCCC(N)C(=O)Nc1nc(C)c(-c2ccc3c(/C=C/c4ccccn4)n[nH]c3c2)s1 (stereo not given),13,594,101,
Cc1nc(NC(=O)C(C)C)sc1-c1ccc2c(/C=C/c3ccccn3)n[nH]c2c1,251,1580,181,
CN1CCN(Cc2ccc(C(=O)Nc3cccc(Sc4ccc5c(/C=C/c6ccccn6)n[nH]c5c4)c3)cc2C(F)(F)F)CC1,920,1260,13,
CN1CCN(Cc2ccc(NC(=O)CCSc3ccc4c(/C=C/c5cnccn5)n[nH]c4c3)cc2C(F)(F)F)CC1,88,1640,2,
